Assays:
Assay type in all cases: functional
SK-MEL-2 = experiment: Growth inhibition of human SK-MEL-2 cells
In short: (§1)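 Five-dose testing was run within the NCI (Bethesda) in vitro Anticancer Screen Program on a panel of 53 human tumour cell lines from nine cancer types. Growth inhibition is reported as GI50.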

SNB-75 = experiment: Growth inhibition of human SNB75 cells
In short: (§2)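 Compounds that passed a preliminary screen were tested at five doses in the NCI (Bethesda) in vitro Anticancer Screen Program against a 53-line human tumour panel spanning leukemia, lung, colon, CNS, melanoma, ovarian, renal, prostate and breast. Growth inhibition is reported as GI50.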

MCF7 [1] = experiment: Cell cycle arrest in human MCF7 cells assessed as accumulation at G1 phase at 30 uM after 24 hrs by FACS analysis
In short: (§3)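 MCF-7 cells were treated at 30 µM for 24 h alongside a DMSO control. Fractions in G0, G1, S and G2/M phases were measured by FACS, and values are means of three experiments.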

[2] = Growth inhibition of human Hs 578T cells; in short: as §1
SW-620 = experiment: Growth inhibition of human SW620 cells; in short: as §2
KM12 = experiment: Growth inhibition of human KM12 cells; in short: as §1
SNB-19 = experiment: Growth inhibition of human SNB19 cells; in short: as §2
NCI-H322M = experiment: Growth inhibition of human NCI-H322M cells; in short: as §1
HCT-116 = experiment: Growth inhibition of human HCT116 cells; in short: as §1
SN12C = experiment: Growth inhibition of human SN12C cells; in short: as §2
HOP-92 = experiment: Growth inhibition of human HOP92 cells; in short: as §1
OVCAR-5 = experiment: Growth inhibition of human OVCAR5 cells; in short: as §1
SF-295 = experiment: Growth inhibition of human SF295 cells; in short: as §1
MCF7 [3] = experiment: Cell cycle arrest in human MCF7 cells assessed as accumulation at G2/M phase at 10 uM after 24 hrs by FACS analysis
In short: (§4)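 MCF-7 breast carcinoma cells were exposed to 10 µM test compound for 24 h, with DMSO as the vehicle control. Cell-cycle distribution was read by FACS as the percentage of cells in G0, G1, S and G2/M.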

A549 = experiment: Growth inhibition of human A549 cells; in short: as §1
PC-3 = experiment: Growth inhibition of human PC3 cells; in short: as §1
SK-OV-3 = experiment: Growth inhibition of human SKOV3 cells; in short: as §2
MCF7 [4] = experiment: Growth inhibition of human MCF7 cells; in short: as §1
BT-549 = experiment: Growth inhibition of human BT549 cells; in short: as §1
MDA-MB-435 = experiment: Growth inhibition of human MDA-MB-435 cells; in short: as §1
MCF7 [5] = experiment: Cell cycle arrest in human MCF7 cells assessed as accumulation at G0 phase at 10 uM after 24 hrs by FACS analysis; in short: as §4
UACC-257 = experiment: Growth inhibition of human UACC257 cells; in short: as §2
NCI-H522 = experiment: Growth inhibition of human NCI-H522 cells; in short: as §1
UO-31 = experiment: Growth inhibition of human UO31 cells; in short: as §2
NCI-H460 = experiment: Growth inhibition of human NCI-H460 cells; in short: as §1
SF-539 = experiment: Growth inhibition of human SF539 cells; in short: as §1
RXF 393 = experiment: Growth inhibition of human RXF393 cells; in short: as §1
[6] = Growth inhibition of human RPMI8266 cells; in short: as §1
U-251 = experiment: Growth inhibition of human U251 cells; in short: as §2
T47D = experiment: Growth inhibition of human T47D cells; in short: as §2
COLO 205 = experiment: Growth inhibition of human COLO205 cells; in short: as §1
SK-MEL-28 = experiment: Growth inhibition of human SK-MEL-28 cells; in short: as §1
SK-MEL-5 = experiment: Growth inhibition of human SK-MEL-5 cells; in short: as §1
NCI-H226 = experiment: Growth inhibition of human NCI-H226 cells; in short: as §1
786-0 = experiment: Growth inhibition of human 786-0 cells; in short: as §1
UACC-62 = experiment: Growth inhibition of human UACC62 cells; in short: as §2
HCT-15 = experiment: Growth inhibition of human HCT15 cells; in short: as §1
OVCAR-3 = experiment: Growth inhibition of human OVCAR-3 cells; in short: as §1
SF-268 = experiment: Growth inhibition of human SF268 cells; in short: as §1
MCF7 [7] = experiment: Cell cycle arrest in human MCF7 cells assessed as accumulation at S phase at 10 uM after 24 hrs by FACS analysis; in short: as §4
LOX IMVI = experiment: Growth inhibition of human LOXIMVI cells; in short: as §1
M14 = experiment: Growth inhibition of human M14 cells; in short: as §1
OVCAR-4 = experiment: Growth inhibition of human OVCAR4 cells; in short: as §1
MCF7 [8] = experiment: Cell cycle arrest in human MCF7 cells assessed as accumulation at G2/M phase at 30 uM after 24 hrs by FACS analysis; in short: as §3
EKVX = experiment: Growth inhibition of human EKVX cells; in short: as §1
Malme-3M = experiment: Growth inhibition of human MALME-3M cells; in short: as §1
NCI-H23 = experiment: Growth inhibition of human NCI-H23 cells; in short: as §1
HT-29 = experiment: Growth inhibition of human HT-29 cells; in short: as §1
TK-10 = experiment: Growth inhibition of human TK10 cells; in short: as §2
OVCAR-8 = experiment: Growth inhibition of human OVCAR8 cells; in short: as §1
HCC 2998 = experiment: Growth inhibition of human HCC2998 cells; in short: as §1
NCI/ADR-RES = experiment: Growth inhibition of human NCI/ADR-RES cells; in short: as §1
MCF7 [9] = experiment: Cell cycle arrest in human MCF7 cells assessed as accumulation at G0 phase at 30 uM after 24 hrs by FACS analysis; in short: as §3
MCF7 [10] = experiment: Cell cycle arrest in human MCF7 cells assessed as accumulation at S phase at 30 uM after 24 hrs by FACS analysis; in short: as §3
MDA-MB-231 = experiment: Growth inhibition of human MDA-MB-231 cells; in short: as §1
A498 = experiment: Growth inhibition of human A498 cells; in short: as §1
CAKI-1 = experiment: Growth inhibition of human Caki1 cells; in short: as §1
K562 = experiment: Growth inhibition of human K562 cells; in short: as §1
ACHN = experiment: Growth inhibition of human ACHN cells; in short: as §1
HOP-62 = experiment: Growth inhibition of human HOP62 cells; in short: as §1
MCF7 [11] = experiment: Cell cycle arrest in human MCF7 cells assessed as accumulation at G1 phase at 10 uM after 24 hrs by FACS analysis; in short: as §4

With `COc1ccc(-c2cn(-c3cccc(C(=O)/C=C/c4cc(OC)c(OC)c(OC)c4)c3)c(=O)[nH]2)cc1` the GI50 (SK-MEL-2) was 2630 nM, the GI50 (SNB-75) was 4590 nM and the Activity (MCF7 [1]) was 46.02%. The GI50 [2] was 3390 nM, the GI50 (SW-620) was 450 nM and the GI50 (KM12) was 1420 nM. The GI50 (SNB-19) was 4380 nM, the GI50 (NCI-H322M) was 2660 nM and the GI50 (HCT-116) was 370 nM. The GI50 (SN12C) was 3500 nM, the GI50 (HOP-92) was 14900 nM and the GI50 (OVCAR-5) was 2640 nM. For the same molecule, the GI50 (SF-295) was 4950 nM, the Activity (MCF7 [3]) was 14.08% and the GI50 (A549) was 11800 nM. The GI50 (PC-3) was 6220 nM, the GI50 (SK-OV-3) was 4600 nM and the GI50 (MCF7 [4]) was 440 nM. It also gave a GI50 (BT-549) of 2590 nM, a GI50 (MDA-MB-435) of 1860 nM and an Activity (MCF7 [5]) of 3.79%. For the same molecule, the GI50 (UACC-257) was 3040 nM, the GI50 (NCI-H522) was 1850 nM and the GI50 (UO-31) was 1910 nM. The GI50 (NCI-H460) was 1560 nM, the GI50 (SF-539) was 2000 nM and the GI50 (RXF 393) was 1920 nM. For the same molecule, the GI50 [6] was 920 nM, the GI50 (U-251) was 880 nM and the GI50 (T47D) was 3840 nM. The GI50 (COLO 205) was 1840 nM, the GI50 (SK-MEL-28) was 2030 nM and the GI50 (SK-MEL-5) was 2030 nM. The GI50 (NCI-H226) was 35200 nM, the GI50 (786-0) was 1610 nM and the GI50 (UACC-62) was 2060 nM. The GI50 (HCT-15) was 1380 nM, the GI50 (OVCAR-3) was 1780 nM and the GI50 (SF-268) was 3210 nM. The Activity (MCF7 [7]) was 21.47%, the GI50 (LOX IMVI) was 720 nM and the GI50 (M14) was 1850 nM. For the same molecule, the GI50 (OVCAR-4) was 3570 nM, the Activity (MCF7 [8]) was 9.51% and the GI50 (EKVX) was 4200 nM. The GI50 (Malme-3M) was 1790 nM, the GI50 (NCI-H23) was 1630 nM and the GI50 (HT-29) was 1280 nM. The GI50 (TK-10) was 3040 nM, the GI50 (OVCAR-8) was 2530 nM and the GI50 (HCC 2998) was 1640 nM. The GI50 (NCI/ADR-RES) was 1700 nM, the Activity (MCF7 [9]) was 36.02% and the Activity (MCF7 [10]) was 8.45%. The GI50 (MDA-MB-231) was 5480 nM, the GI50 (A498) was 4210 nM and the GI50 (CAKI-1) was 3050 nM. The GI50 (K562) was 1270 nM, the GI50 (ACHN) was 1820 nM and the GI50 (HOP-62) was 5910 nM. The Activity (MCF7 [11]) was 60.66%.
